Test results as given in ChEMBL document CHEMBL3046177, “Plant growth inhibitory activity of p-hydroxyacetophenones and tremetones from Chilean endemic Baccharis species and some analogous: a comparative study” (J Agric Food Chem, 2002).
Calls of active or inactive are those of the source. The calls are words filed in the database; no cut-off is given here.

Legend:
Physalis ixocarpa [1] = experiment: Phytotoxicity against Physalis ixocarpa assessed as inhibition of shoot development during seeding stage after 120 hr; assay type: functional, organism-based; conditions: for IC50: read-out: I50
In short: (§1)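 Petri-dish seedling assay on filter paper wetted with test solution (MeOH < 1%), 28 °C in the dark. Coleoptile/hypocotyl and root lengths of all germinated seeds measured after 120 h, then plants dried to constant weight at 40 °C. Three replicates; 50% inhibitory concentrations by Probit analysis of percent inhibition versus concentration.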

Lactuca sativa [2] = experiment: Phytotoxicity against Lactuca sativa (lettuce) assessed as inhibition of shoot development during seeding stage after 120 hr; assay type: functional, organism-based; conditions: for IC50: read-out: I50; in short: as §1
Lactuca sativa [3] = experiment: Phytotoxicity against Lactuca sativa (lettuce) assessed as inhibition of root development during seeding stage after 120 hr; assay type: functional, organism-based; conditions: for IC50: read-out: I50; in short: as §1
Physalis ixocarpa [4] = experiment: Phytotoxicity against Physalis ixocarpa assessed as inhibition of seed respiration during germination after 72 hr; assay type: functional, organism-based; conditions: read-out: I50
In short: (§2)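 Oxygen uptake of germinating seeds measured polarographically with a Clark-type electrode at 25 °C in a nonilluminated cell over 5 and 10 min, at several compound concentrations. Expressed as percent of control (100%). Three experiments; RI50 from Probit analysis.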

Physalis ixocarpa [5] = experiment: Phytotoxicity against Physalis ixocarpa assessed as inhibition of seed germination after 48 hr; assay type: functional
In short: (§3)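 Seeds of uniform size on Whatman No.1 filter paper in 85 mm Petri dishes, wetted with 8 or 10 mL deionized water or test solution (MeOH < 1%); controls got matching water/methanol. Sealed, incubated at 28 °C in the dark, scored at 48 h intervals; germination = 1 mm radicle extrusion. Three replicates.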

Spinacia oleracea [6] = experiment: Inhibition of ATP synthesis in Spinacia oleracea (spinach) chloroplasts; assay type: functional
In short: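 Spinach thylakoids in 100 mM sorbitol, 5 mM MgCl2, 10 mM KCl, 1 mM Na+-tricine, pH 8, with 50 µM methyl viologen as Hill-reaction electron acceptor. Illuminated at 20 °C through 1% CuSO4 filter. ATP synthesis measured titrimetrically.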

Lolium multiflorum [7] = experiment: Phytotoxicity against Lolium multiflorum (Italian ryegrass) assessed as inhibition of shoot development during seeding stage after 120 hr; assay type: functional, organism-based; conditions: for IC50: read-out: I50; in short: as §1
Trifolium pratense [8] = experiment: Phytotoxicity against Trifolium pratense (red clover) assessed as inhibition of seed respiration during germination after 72 hr; assay type: functional, organism-based; conditions: read-out: I50; in short: as §2
[9] = Antioxidant activity assessed as inhibition of bleaching of water soluble crocin measured every 5 min by spectrophotometric analysis; assay type: functional
In short: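 Aqueous mixture of 10 µM crocin, 1 mM t-BuOOH and 0.5 M t-BuOH with serial dilutions of test compound, placed under UV254 light; crocin bleaching (absorbance decrease) and fluorescence emission at 440 and 470 nm followed every 5 min. Three experiments, mean ± SEM.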

Lolium multiflorum [10] = experiment: Phytotoxicity against Lolium multiflorum (Italian ryegrass) assessed as inhibition of root development during seeding stage after 120 hr; assay type: functional, organism-based; conditions: for IC50: read-out: I50; in short: as §1
Physalis ixocarpa [11] = experiment: Phytotoxicity against Physalis ixocarpa assessed as inhibition of root development during seeding stage after 120 hr; assay type: functional, organism-based; conditions: for IC50: read-out: I50; in short: as §1
Spinacia oleracea [12] = experiment: Inhibition of H+ uptake in Spinacia oleracea (spinach) chloroplasts; assay type: functional; conditions: for IC50: read-out: I50
In short: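 Spinach thylakoids (from isolated chloroplasts, in sorbitol/tricine/MgCl2/NaCl buffer, pH 7.8) in 100 mM sorbitol, 5 mM MgCl2, 10 mM KCl, 1 mM Na+-tricine, pH 8, with 50 µM methyl viologen. Illuminated at 20 °C through 1% CuSO4 filter. H+ uptake recorded as pH rise from 8.0 to 8.1 with combination microelectrode on expanded scale.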

Lolium multiflorum [13] = experiment: Phytotoxicity against Lolium multiflorum (Italian ryegrass) assessed as inhibition of seed respiration during germination after 72 hr; assay type: functional, organism-based; conditions: read-out: I50; in short: as §2
Phaseolus vulgaris = experiment: Inhibition of mitochondrial respiration in Phaseolus vulgaris root mitochondria assessed as reduction of oxygen uptake; assay type: functional; conditions: read-out: I50
In short: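 Mitochondria from roots of 72 h dark-grown (28 °C) bean seedlings, Percoll-gradient purified, 0.3-0.5 mg protein (Bradford) per run; integrity checked with HCN. Compounds in 0.5% methanol added after a constant state 3 rate with […] was reached. O2 uptake by Clark electrode; control is mitochondria with 0.5% MeOH. Three experiments; I50 by Probit.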

Lactuca sativa [14] = experiment: Phytotoxicity against Lactuca sativa (lettuce) assessed as inhibition of seed respiration during germination after 72 hr; assay type: functional, organism-based; conditions: read-out: I50; in short: as §2
Trifolium pratense [15] = experiment: Phytotoxicity against Trifolium pratense (red clover) assessed as inhibition of seed germination after 48 hr; assay type: functional; in short: as §3
Lolium multiflorum [16] = experiment: Phytotoxicity against Lolium multiflorum (Italian ryegrass) assessed as inhibition of seed germination after 48 hr; assay type: functional; in short: as §3
Lactuca sativa [17] = experiment: Phytotoxicity against Lactuca sativa (lettuce) assessed as inhibition of seed germination after 48 hr; assay type: functional; in short: as §3
[18] = tested on: Radical scavenging activity; experiment: Antioxidant activity assessed as DPPH free radical scavenging activity after 30 min by TLC autographic assay; assay type: functional; conditions: in the assay text read “spectrophotometric assay” for “TLC autographic assay”; read-out: I50
Trifolium pratense [19] = experiment: Phytotoxicity against Trifolium pratense (red clover) assessed as inhibition of root development during seeding stage after 120 hr; assay type: functional, organism-based; conditions: for IC50: read-out: I50; in short: as §1
Trifolium pratense [20] = experiment: Phytotoxicity against Trifolium pratense (red clover) assessed as inhibition of shoot development during seeding stage after 120 hr; assay type: functional, organism-based; conditions: for IC50: read-out: I50; in short: as §1
Trifolium pratense [21] = experiment: Increase of root development during seeding stage in Trifolium pratense (red clover) at 50 to 300 uM after 120 hr; assay type: functional, organism-based; in short: as §1
Lactuca sativa [22] = experiment: Phytotoxicity against Lactuca sativa (lettuce) assessed as inhibition of seed respiration during germination after 24 hr; assay type: functional, organism-based; in short: as §2
[23] = tested on: Lolium multiflorum (ryegrass); experiment: Phytotoxicity against Lolium multiflorum (ryegrass) assessed as inhibition of seed germination at 500 uM after 48 hr
Lolium multiflorum [24] = experiment: Phytotoxicity against Lolium multiflorum (Italian ryegrass) assessed as inhibition of seed germination at 500 uM after 48 hr; assay type: functional; in short: as §3
Trifolium pratense [25] = experiment: Increase of shoot development during seeding stage in Trifolium pratense (red clover) at 200 uM after 120 hr; assay type: functional, organism-based; in short: as §1
Lolium multiflorum [26] = experiment: Phytotoxicity against Lolium multiflorum (Italian ryegrass) assessed as inhibition of seed respiration during germination after 24 hr; assay type: functional, organism-based; in short: as §2
Physalis ixocarpa [27] = experiment: Increase of shoot development during seeding stage in Physalis ixocarpa up to 50 uM after 120 hr; assay type: functional, organism-based; in short: as §1
Lactuca sativa [28] = experiment: Increase of root development during seeding stage in Lactuca sativa (lettuce) at 50 to 300 uM after 120 hr; assay type: functional, organism-based; in short: as §1
Trifolium pratense [29] = experiment: Phytotoxicity against Trifolium pratense (red clover) assessed as inhibition of seed respiration during germination after 24 hr; assay type: functional, organism-based; in short: as §2
Physalis ixocarpa [30] = experiment: Phytotoxicity against Physalis ixocarpa assessed as inhibition of seed respiration during germination after 24 hr; assay type: functional, organism-based; in short: as §2

Row | SMILES | IC50 (Physalis ixocarpa [1]) [µM] | IC50 (Lactuca sativa [2]) [µM] | IC50 (Lactuca sativa [3]) [µM] | IC50 (Physalis ixocarpa [4]) [µM] | GI50 (Physalis ixocarpa [5]) | inhibition (Spinacia oleracea [6]) | IC50 (Lolium multiflorum [7]) [µM] | IC50 (Lolium multiflorum [10]) [µM] | IC50 (Physalis ixocarpa [11]) [µM] | inhibition (Spinacia oleracea [12]) | IC50 (Spinacia oleracea [12]) [µM] | GI50 (Trifolium pratense [15]) | GI50 (Lolium multiflorum [16]) | GI50 (Lactuca sativa [17]) | IC50 (Trifolium pratense [19]) [µM] | IC50 (Trifolium pratense [20]) [µM] | I50 (Lactuca sativa [22]) | I50 (Lolium multiflorum [26]) | I50 (Trifolium pratense [29]) | I50 (Physalis ixocarpa [30]) | also measured
1 | CC(=O)c1ccc2c(c1O)C[C@H](C1(C)CO1)O2 (stereo not given in full) | 7.7 | 10.5 | 10.9 | 15.8 | 8.7 µM | Dose-dependent effect | 11.2 | 11.9 | 9.9 | Dose-dependent effect | 13.8 | 7.1 µM | 10.4 µM | 11.5 µM | 7.1 | 7.2 | – | – | – | – | IC50 (Trifolium pratense [8]): 10.1 µM; inhibition [9]: Active; IC50 (Lolium multiflorum [13]): 18 µM; IC50 (Phaseolus vulgaris): 17.1 µM; IC50 (Lactuca sativa [14]): 11 µM; IC50 [18]: 30.6 µM
2 | CC(=O)c1ccc(Br)cc1 | – | – | – | – | inactive | – | – | – | – | – | – | inactive | inactive | inactive | – | – | inactive | inactive | inactive | inactive | Activity (Trifolium pratense [21]): Active; I50 (Physalis ixocarpa [1]): inactive; I50 (Lactuca sativa [2]): inactive; inhibition at 500 µM [23]: 30%; I50 (Lactuca sativa [3]): inactive; I50 (Lolium multiflorum [7]): inactive; inhibition at 500 µM (Lolium multiflorum [24]): 30%; Activity (Trifolium pratense [25]): Active; I50 (Lolium multiflorum [10]): inactive; I50 (Physalis ixocarpa [11]): inactive; Activity (Physalis ixocarpa [27]): Active; Activity (Lactuca sativa [28]): Active; I50 (Trifolium pratense [19]): inactive; I50 (Trifolium pratense [20]): inactive
3 | CC(=O)c1ccc(O)cc1 [4-HYDROXYACETOPHENONE] | 10.8 | 48.5 | 45.5 | 52.9 | 15 µM | Dose-dependent effect | 17.1 | 19 | 10.8 | Dose-dependent effect | 74.5 | 28.5 µM | 14.4 µM | 45.3 µM | 29.5 | 34.4 | – | – | – | – | IC50 (Trifolium pratense [8]): 53 µM; inhibition [9]: Active; IC50 (Lolium multiflorum [13]): 41 µM; IC50 (Phaseolus vulgaris): 121 µM; IC50 (Lactuca sativa [14]): 43 µM
4 | CC(=O)c1ccc2c(c1)C[C@H](C(C)C)O2 [10,11-DIHYDRO TREMETONE] | 20.1 | 17.3 | 17.4 | – | 24.7 µM | – | 29.3 | 31.9 | 19.1 | – | – | 27.9 µM | 31.5 µM | 25.9 µM | 28.6 | 23.2 | inactive | inactive | inactive | inactive | –
5 | CC(=O)c1ccccc1 [ACETOPHENONE] | – | 49.5 | 45.7 | – | inactive | – | 126 | 128 | – | – | – | 137 µM | 128 µM | 47 µM | 134 | 137 | inactive | inactive | inactive | inactive | I50 (Physalis ixocarpa [1]): inactive; inhibition at 500 µM [23]: 30%; inhibition at 500 µM (Lolium multiflorum [24]): 30%; I50 (Physalis ixocarpa [11]): inactive
6 | COc1ccc(C(C)=O)cc1 [P-METHOXY-ACETOPHENONE] | 20.1 | 49.5 | 44.3 | 54.6 | 23.5 µM | Dose-dependent effect | 17.9 | 18.9 | 20.5 | Dose-dependent effect | 65.7 | 126 µM | 18.1 µM | 51.2 µM | 126 | 120 | – | – | – | – | IC50 (Trifolium pratense [8]): 57.6 µM; IC50 (Lolium multiflorum [13]): 40 µM; IC50 (Phaseolus vulgaris): 152 µM; IC50 (Lactuca sativa [14]): 55.9 µM
7 | O=C1C(O)=C(O)C(=O)C(O)=C1O [TETROQUINONE] | – | – | – | – | – | – | – | – | – | – | – | – | – | – | – | – | – | – | – | – | IC50 [18]: 9.37 µM
8 | C=C(C)[C@H]1Cc2cc(C(C)=O)ccc2O1 [TREMETONE] | 7.7 | 45 | 44.2 | – | 31.8 µM | Dose-dependent effect | 35 | 36.1 | 18.6 | Dose-dependent effect | 70.7 | 35.5 µM | 37.5 µM | 45 µM | 34.9 | 35.5 | inactive | inactive | inactive | inactive | inhibition [9]: Active
